Results from ChEMBL document CHEMBL1147379, “Antineoplastic agents, 256. Cell growth inhibitory isocarbostyrils from Hymenocallis” (1993).
Converted amounts (≈) assume the structure as drawn.

Tests used:
Format in all cases: functional
SF-295 = test: Growth inhibition of human SF295 cells; settings: read-out: pTGI (converted)
Summary of the method: (§1)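 NCI 60-human-tumour-cell-line primary in vitro screen. Each compound was tested eight separate times across three concentration ranges with upper limits of 10⁻⁴, 10⁻⁵ and 10⁻⁶ M. Each range used five 10-fold dilutions. GI₅₀, TGI and LC₅₀ were calculated from the concentration-response curves for each cell line, and averaged mean-graph values were constructed from them.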

SF-539 = test: Growth inhibition of human SF539 cells; summary of the method: as §1
SNB-19 = test: Growth inhibition of human SNB19 cells; summary of the method: as §1
SNB-75 = test: Growth inhibition of human SNB75 cells; summary of the method: as §1
SNB-78 = test: Growth inhibition of human SNB78 cells
Summary of the method: (§2)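 NCI 60-human-tumour-line in vitro primary screen. Each compound tested eight separate times over three concentration ranges (upper limits 10⁻⁴, 10⁻⁵ and 10⁻⁶ M), each range as five 10-fold dilutions. GI₅₀ (also TGI and LC₅₀) derived from the concentration-response curves, reported as averaged values per cell line (negative log₁₀).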

U-251 = test: Growth inhibition of human U251 cells; summary of the method: as §2
XF498 = test: Growth inhibition of human XF498 cells; summary of the method: as §2
LOX IMVI = test: Growth inhibition of human LOXIMVI cells; summary of the method: as §1
Malme-3M = test: Growth inhibition of human MALME-3M cells; summary of the method: as §1
M14 = test: Growth inhibition of human M14 cells; summary of the method: as §1
M19-MEL = test: Growth inhibition of human M19-MEL cells; summary of the method: as §1
SK-MEL-2 = test: Growth inhibition of human SK-MEL-2 cells; summary of the method: as §1
SK-MEL-28 = test: Growth inhibition of human SK-MEL-28 cells; summary of the method: as §1
SK-MEL-5 = test: Growth inhibition of human SK-MEL-5 cells; summary of the method: as §1
UACC-257 = test: Growth inhibition of human UACC257 cells; summary of the method: as §2
UACC-62 = test: Growth inhibition of human UACC62 cells; summary of the method: as §2
IGROV-1 = test: Growth inhibition of human IGROV1 cells; summary of the method: as §1
OVCAR-3 = test: Growth inhibition of human OVCAR-3 cells; summary of the method: as §1
OVCAR-4 = test: Growth inhibition of human OVCAR4 cells; summary of the method: as §1
OVCAR-5 = test: Growth inhibition of human OVCAR5 cells; summary of the method: as §1
OVCAR-8 = test: Growth inhibition of human OVCAR8 cells; summary of the method: as §1
SK-OV-3 = test: Growth inhibition of human SKOV3 cells; summary of the method: as §1
[1] = Growth inhibition of human 786-O cells; summary of the method: as §1
A498 = test: Growth inhibition of human A498 cells; summary of the method: as §1
ACHN = test: Growth inhibition of human ACHN cells; summary of the method: as §1
CAKI-1 = test: Growth inhibition of human Caki1 cells; summary of the method: as §1
RXF 393 = test: Growth inhibition of human RXF393 cells; summary of the method: as §1
SN12C = test: Growth inhibition of human SN12C cells; summary of the method: as §1
TK-10 = test: Growth inhibition of human TK10 cells; summary of the method: as §2
UO-31 = test: Growth inhibition of human UO31 cells; summary of the method: as §2
P388 = test: Growth inhibition of mouse P388 cells; settings: read-out: ED50 (the source's name)
[2] = read-out: pLC50 (the source's name) (converted)

In the case of O=C1N[C@H]2[C@H](O)[C@H](O)[C@@H](O)C[C@@H]2c2cc3c(cc21)OCO3, the TGI (SF-295) was 0.912 µM, the GI50 (SF-539) was 0.0603 µM and the CC50 (SF-539; [2]) was 1.41 µM. The TGI (SF-539; read-out: pTGI (converted)) was 0.282 µM, the GI50 (SNB-19) was 0.0417 µM and the CC50 (SNB-19; [2]) was 93.3 µM. It also gave a TGI (SNB-19; read-out: pTGI (converted)) of 1 µM, a GI50 (SNB-75) of 0.0603 µM and a CC50 (SNB-75; [2]) of 24 µM. It also gave a TGI (SNB-75; read-out: pTGI (converted)) of 0.437 µM, a GI50 (SNB-78) of 0.0871 µM and a CC50 (SNB-78; [2]) of 83.2 µM. The TGI (SNB-78; read-out: pTGI (converted)) was 0.912 µM, the GI50 (U-251) was 0.0479 µM and the CC50 (U-251; [2]) was 37.2 µM. It also gave a TGI (U-251; read-out: pTGI (converted)) of 1.29 µM, a GI50 (XF498) of 0.0813 µM and a CC50 (XF498; [2]) of 20.9 µM. For the same molecule, the TGI (XF498; read-out: pTGI (converted)) was 0.724 µM, the GI50 (LOX IMVI) was 0.0331 µM and the CC50 (LOX IMVI; [2]) was 0.708 µM. It also gave a TGI (LOX IMVI; read-out: pTGI (converted)) of 0.158 µM, a GI50 (Malme-3M) of 0.0759 µM and a CC50 (Malme-3M; [2]) of 8.51 µM. It also gave a TGI (Malme-3M; read-out: pTGI (converted)) of 0.417 µM, a GI50 (M14) of 0.0646 µM and a CC50 (M14; [2]) of 1.7 µM. It also gave a TGI (M14; read-out: pTGI (converted)) of 0.347 µM, a GI50 (M19-MEL) of 0.0398 µM and a CC50 (M19-MEL; [2]) of 5.25 µM. The TGI (M19-MEL; read-out: pTGI (converted)) was 0.513 µM, the GI50 (SK-MEL-2) was 0.038 µM and the CC50 (SK-MEL-2; [2]) was 5.5 µM. The TGI (SK-MEL-2; read-out: pTGI (converted)) was 0.331 µM, the GI50 (SK-MEL-28) was 0.0813 µM and the CC50 (SK-MEL-28; [2]) was 44.7 µM. The TGI (SK-MEL-28; read-out: pTGI (converted)) was 0.646 µM, the GI50 (SK-MEL-5) was 0.0457 µM and the CC50 (SK-MEL-5; [2]) was 1.2 µM. For the same molecule, the TGI (SK-MEL-5; read-out: pTGI (converted)) was 0.209 µM, the GI50 (UACC-257) was 0.141 µM and the CC50 (UACC-257; [2]) was 45.7 µM. For the same molecule, the TGI (UACC-257; read-out: pTGI (converted)) was 1.82 µM, the GI50 (UACC-62) was 0.1 µM and the CC50 (UACC-62; [2]) was 11 µM. For the same molecule, the TGI (UACC-62; read-out: pTGI (converted)) was 0.562 µM, the GI50 (IGROV-1) was 0.141 µM and the CC50 (IGROV-1; [2]) was 67.6 µM. The TGI (IGROV-1; read-out: pTGI (converted)) was 1.1 µM, the GI50 (OVCAR-3) was 0.0832 µM and the CC50 (OVCAR-3; [2]) was 45.7 µM. For the same molecule, the TGI (OVCAR-3; read-out: pTGI (converted)) was 0.501 µM, the GI50 (OVCAR-4) was 0.0363 µM and the CC50 (OVCAR-4; [2]) was 17 µM. For the same molecule, the TGI (OVCAR-4; read-out: pTGI (converted)) was 0.427 µM, the GI50 (OVCAR-5) was 0.324 µM and the CC50 (OVCAR-5; [2]) was > 100 µM. It also gave a TGI (OVCAR-5; read-out: pTGI (converted)) of 2.4 µM, a GI50 (OVCAR-8) of 0.0708 µM and a CC50 (OVCAR-8; [2]) of 72.4 µM. For the same molecule, the TGI (OVCAR-8; read-out: pTGI (converted)) was 2.29 µM, the GI50 (SK-OV-3) was 0.0912 µM and the CC50 (SK-OV-3; [2]) was > 100 µM. For the same molecule, the TGI (SK-OV-3; read-out: pTGI (converted)) was 1.1 µM, the GI50 ([1]; 786-0) was 0.11 µM and the CC50 ([1]; 786-0, read-out: pLC50 (the source's name) (converted)) was 57.5 µM. It also gave a TGI ([1]; 786-0, read-out: pTGI (converted)) of 2.09 µM, a GI50 (A498) of 0.229 µM and a CC50 (A498; [2]) of 9.33 µM. For the same molecule, the TGI (A498; read-out: pTGI (converted)) was 1.1 µM, the GI50 (ACHN) was 0.0813 µM and the CC50 (ACHN; [2]) was 11 µM. For the same molecule, the TGI (ACHN; read-out: pTGI (converted)) was 0.794 µM, the GI50 (CAKI-1) was 0.191 µM and the CC50 (CAKI-1; [2]) was > 100 µM. The TGI (CAKI-1; read-out: pTGI (converted)) was 1.41 µM, the GI50 (RXF 393) was 0.0724 µM and the CC50 (RXF 393; [2]) was 2.51 µM. For the same molecule, the TGI (RXF 393; read-out: pTGI (converted)) was 0.417 µM, the GI50 (SN12C) was 0.141 µM and the CC50 (SN12C; [2]) was 18.2 µM. The TGI (SN12C; read-out: pTGI (converted)) was 1.82 µM, the GI50 (TK-10) was 0.251 µM and the CC50 (TK-10; [2]) was > 100 µM. It also gave a TGI (TK-10; read-out: pTGI (converted)) of 1.91 µM, a GI50 (UO-31) of 0.1 µM and a CC50 (UO-31; [2]) of 44.7 µM. For the same molecule, the TGI (UO-31; read-out: pTGI (converted)) was 0.955 µM and the EC50 (P388) was 0.02 µg/mL (≈ 0.0682 µM).
